The source of these data is article PMC9674260 (Proceedings of the National Academy of Sciences of the …, 2022).

Like-named read-outs stand apart in the source and are kept apart here.

The target of experiment [1] is LRP6 E1-E2 domains (human). Description: SPR.
In the next experiment the target is LRP6 E1-E2. Description: SPR binding to immobilized LRP6 E1-E2. On the set-up: species or system human.
In the next experiment the target is T1, LRP6 E1 (Homo sapiens, UniProt O75581).
T1 sequence (O75581 20-326): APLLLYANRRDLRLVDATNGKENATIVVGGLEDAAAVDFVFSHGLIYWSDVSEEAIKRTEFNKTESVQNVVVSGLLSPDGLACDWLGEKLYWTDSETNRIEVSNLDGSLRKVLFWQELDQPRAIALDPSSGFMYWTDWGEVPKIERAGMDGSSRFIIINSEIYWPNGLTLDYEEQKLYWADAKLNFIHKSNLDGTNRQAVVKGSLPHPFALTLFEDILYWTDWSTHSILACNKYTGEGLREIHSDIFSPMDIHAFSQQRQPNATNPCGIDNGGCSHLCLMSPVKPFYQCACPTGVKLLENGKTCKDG
Description: SPR binding to immobilized LRP6 E1 domain.

Experiment [2] relates to Wnt1/sFRP-1 binding to LRP6-E1-E2. Description: SPR competition with Wnt1/sFRP-1 for LRP6-E1-E2. Further details: species or system human. Particulars: surface coated with LRP6-E1-E2 and saturated with competitor. The method in brief: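 The SPR surface was coated with LRP6-E1-E2, then saturated with competitor or given buffer only. Wnt1/sFRP-1 (purified recombinant complex), competitor, or a mixture of the two was injected immediately afterward. Wnt1/sFRP-1 binding signal with or without competitor was inspected manually.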

The target in a further experiment is LRP6 E3-E4. Description: SPR binding to immobilized LRP6 E3-E4. On the set-up: species or system human.
A further experiment addresses LRP6 E2. To be noted: read-out: KD, binding to E2 alone; previously reported; cited from earlier work.
For a further experiment, the system named is MC3T3-E1 cells. Briefly: Osteogenic differentiation of MC3T3-E1 cells. Type of experiment: cell-based, murine. To be noted: MC3T3-E1 in om+ medium, 21 d; 5 µM Lr-EET-3.5, 1 µg SOST, 1 µM FabYW210 and FabYW211; four independent assays. The method in brief: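 MC3T3-E1 cells were grown in differentiation medium (50 µg/mL ascorbate-2-phosphate, 10 mM β-glycerophosphate) or in control medium without these factors, plus LRP6-binding reagents (Fabs 1 µM, test compound 5 µM). Mineralized nodules were stained with alizarin red S at 21 d, and nodule area above the control-medium background was quantified. Bglap mRNA was measured by qRT-PCR after 1 wk. Values are means of four independent assays, with SD and one-way ANOVA.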

Experiment [3] has as its target LRP6 E3-E4 domains (human). Description: SPR. On the technique in general: SPR reads the build-up and loss of mass on a sensor chip optically.
The subject of experiment [4] is AT2 cells in alveolospheres. It counts as cell-based, mouse. To be noted: LGK974 alone, 2 wk.
The target of experiment [5] is T2, full-length extracellular domain of LRP6 (E1-E4) (human, UniProt O75581 20-1370).
T2 sequence: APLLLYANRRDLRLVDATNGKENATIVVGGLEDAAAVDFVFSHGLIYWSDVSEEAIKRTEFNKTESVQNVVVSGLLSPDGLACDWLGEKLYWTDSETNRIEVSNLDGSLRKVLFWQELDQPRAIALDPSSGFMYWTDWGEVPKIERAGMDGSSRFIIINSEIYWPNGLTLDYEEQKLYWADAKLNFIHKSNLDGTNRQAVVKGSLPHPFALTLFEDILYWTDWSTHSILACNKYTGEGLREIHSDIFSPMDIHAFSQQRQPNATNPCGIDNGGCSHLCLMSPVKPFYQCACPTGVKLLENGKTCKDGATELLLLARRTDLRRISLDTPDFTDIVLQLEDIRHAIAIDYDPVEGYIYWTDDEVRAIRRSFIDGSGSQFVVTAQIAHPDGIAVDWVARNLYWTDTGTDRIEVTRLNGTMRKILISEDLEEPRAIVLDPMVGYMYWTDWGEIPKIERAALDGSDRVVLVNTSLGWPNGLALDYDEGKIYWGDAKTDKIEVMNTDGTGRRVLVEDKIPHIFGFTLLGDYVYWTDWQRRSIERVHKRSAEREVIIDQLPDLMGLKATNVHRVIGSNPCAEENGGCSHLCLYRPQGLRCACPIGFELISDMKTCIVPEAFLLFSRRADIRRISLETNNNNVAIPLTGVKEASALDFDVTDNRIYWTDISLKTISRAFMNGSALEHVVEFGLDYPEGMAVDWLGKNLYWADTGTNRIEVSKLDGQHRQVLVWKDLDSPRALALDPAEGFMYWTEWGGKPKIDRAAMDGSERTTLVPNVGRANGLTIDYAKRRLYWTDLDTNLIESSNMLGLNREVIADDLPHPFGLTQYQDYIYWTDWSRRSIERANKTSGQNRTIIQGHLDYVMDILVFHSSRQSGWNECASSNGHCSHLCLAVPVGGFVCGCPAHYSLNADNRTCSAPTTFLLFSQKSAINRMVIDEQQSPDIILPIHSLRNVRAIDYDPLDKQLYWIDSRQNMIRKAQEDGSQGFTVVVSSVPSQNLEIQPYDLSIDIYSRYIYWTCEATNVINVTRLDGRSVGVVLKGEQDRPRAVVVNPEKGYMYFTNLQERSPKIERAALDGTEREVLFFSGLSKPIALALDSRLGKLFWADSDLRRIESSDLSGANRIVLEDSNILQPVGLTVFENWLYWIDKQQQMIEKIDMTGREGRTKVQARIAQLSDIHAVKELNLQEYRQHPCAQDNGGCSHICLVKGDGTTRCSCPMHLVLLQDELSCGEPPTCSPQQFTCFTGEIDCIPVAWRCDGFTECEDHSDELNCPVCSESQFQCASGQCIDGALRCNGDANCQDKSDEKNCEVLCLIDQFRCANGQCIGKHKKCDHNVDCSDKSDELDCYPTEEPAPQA
Description: SPR.

For experiment [6], the target named is LRP6 E1-E2 domains (human). Briefly: SPR. The source holds these as a separate data set.

Consider “sclerostin (SOST) (from UniProt Q9BQB4 24-213) (natural protein)”, for which, in experiment [1], the KD in the presence of Lr-EET-3.5 was found to be 47 nM and the Kd worked out at 3.3 nM.
As to DKK1: natural Wnt inhibitor Dickkopf-1, the “KD, E1-E2 in the presence of Lr-EET-3.5” value on LRP6 E1-E2 (surface saturated with 500 nM Lr-EET-3.5 and 500 nM CKP in every dilution) is on record as “ablated the binding”. Besides, the “KD, E1 alone” value with LRP6 E1 (SPR, no competitor, two state model) is recorded as “no detectable binding”.
For SOST: natural Wnt inhibitor sclerostin, the “effect on binding of WNT1/sFRP-1 to LRP6” value in experiment [2] is on record as “antagonistic effect”. For the same molecule, the “KD, E3-E4” value at LRP6 E3-E4 (two state model) is given as “no interaction detected”. On LRP6 E2, the Kd was 1300 nM. For the same molecule, in the experiment with MC3T3-E1 cells, the “inhibition of matrix mineralization (alizarin red-S staining)” value was “comparable”. Also, the “binding to E1 alone on addition of Lr-EET-3.5” value in the experiment with LRP6 E1 (SPR competition, 500 nM Lr-EET-3.5) was “completely blocked”.
As for “Dickkopf-1 (DKK1) (from UniProt O94907 32-266) (natural protein)”, the results for the Kd in experiment [1] and in experiment [3] were 135 nM and 43 nM, respectively.
Consider `Cc1cc(-c2ncc(CC(=O)Nc3ccc(-c4cnccn4)cn3)cc2C)ccn1` [LGK974], for which the “AT2 proliferation and formation of alveolospheres” value in [4] is “abrogated AT2 proliferation and the formation of alveolospheres”.

B1: WNT1/secreted frizzled related protein 1 (sFRP-1) complex (complex)
chain 1: ANSSGRWWGIVNVASSTNLLTDSKSLQLVLEPSLQLLSRKQRRLIRQNPGILHSVSGGLQSAVRECKWQFRNRRWNCPTAPGPHLFGKIVNRGCRETAFIFAITSAGVTHSVARSCSEGSIESCTCDYRRRGPGGPDWHWGGCSDNIDFGRLFGREFVDSGEKGRDLRFLMNLHNNEAGRTTVFSEMRQECKCHGMSGSCTVRTCWMRLPTLRAVGDVLRDRFDGASRVLYGNRGSNRASRAELLRLEPEDPAHKPPSPHDLVYFEKSPNFCTYSGRLGTAGTAGRACNSSSPALDGCELLCCGRGHRTRTQRVTERCNCTFHWCCHVSCRNCTHTRVLHECL
chain 2: SEYDYVSFQSDIGPYQSGRFYTKPPQCVDIPADLRLCHNVGYKKMVLPNLLEHETMAEVKQQASSWVPLLNKNCHAGTQVFLCSLFAPVCLDRPIYPCRWLCEAVRDSCEPVMQFFGFYWPEMLKCDKFPEGDVCIAMTPPNATEASKPQGTTVCPPCDNELKSEAIIEHLCASEFALRMKIKEVKKENGDKKIVPKKKKPLKLGPIKKKDLKKLVLYLKNGADCPCHQLDNLSHHFLIMGRKVKSQYLLTAIHKWDKKNKEFKNFMKKMKNHECPTFQSVFK
Turning to B1, in the experiment on LRP6 E3-E4 (Wnt1/sFRP-1 as analyte), the “interaction with E3-E4” value is recorded as “no interaction detected”. The Kd came to 3.4 nM at LRP6 E1-E2 (read-out: KD, E1-E2, Wnt1/sFRP-1 as analyte, 1:1 binding model); 6 nM in experiment [5]; 3.4 nM in [6].

B2: sclerostin (SOST) (natural protein)
chain: QGWQAFKNDATEIIPELGEYPEPPPELENNKTMNRAENGGRPPHHPFETKDVSEYSCRELHFTRYVTDGPCRSAKPVTELVCSGQCGPARLLPNAIGRGKWWRPSGPDFRCIPDRYRAQRVQLLCPGGEAPRARKVRLVASCKCKRLTRFHNQSELKDFGTEAARPQKGRKPRPRARSAKANQAELENAY
Consider B2, for which, in experiment [5], the “KD in the presence of Lr-EET-3.5” value was 41 nM and the Kd came to 3.8 nM.
